From ChEMBL document CHEMBL4325831, “Novel Pyrrole-Imidazole Polyamide Hoechst Conjugate Suppresses Epstein-Barr Virus Replication and Virus-Positive Tumor Growth” (J Med Chem, 2018)
Activity calls are given as the source filed them. The rule behind the calls is not given here.

Assays:
[1] = Inhibition of recombinant EBNA1 binding to biotin-labeled Epstein-Barr virus OriP hairpin DNA EBNA1 site 1 mutant assessed as dissociation constant by SPR assay; parameters: species or system human gammaherpesvirus 4
In short: (§1)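 SPR on a streptavidin-coated chip (about 16 000 RU) carrying biotinylated short hairpin DNA, loaded at 200 nM and immobilized to about 700–900 RU. Run in HBS-EP (10 mM HEPES pH 7.4, 150 mM NaCl, 3 mM EDTA, 0.005% P20) at 25 °C. Polyamides were diluted first in ultrapure water, then into a concentration gradient. ka and kd were fitted from sensorgrams.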

[2] = tested on: RPMI-8226; assay: Cell growth inhibition of human RPMI8226 cells after 72 hrs by MTT assay; type: functional; details: RPMI-8226, 72 h
In short: (§2)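 Suspension cells seeded at 7 × 10^3 per well, adherent at 3 × 10^3 per well, in quadruplicate across a concentration series. Grown 72 h, then viability relative to control read by MTT. GI50 from sigmoidal dose–response fit; at least triplicate experiments. RPMI-based medium for suspension lines, high-glucose DMEM for MDA-MB-231, both with 10% FBS, 5% CO2, 37 °C.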

[3] = tested on: human gammaherpesvirus 4; assay: Inhibition of EBNA1 binding to Epstein-Barr virus OriP DNA in […] cells assessed as reduction in EBV copy number at 10 uM after 120 hrs by qRT-PCR analysis; type: cell-based
In short: (§3)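 Raji (5 × 10^5), B95-8 (5 × 10^5) or Daudi (1 × 10^6) cells cultured with 10 μM polyamide. Genomic DNA extracted at intervals (Raji every 24 h). SYBR real-time PCR in triplicate: 95 °C 5 min, then 40 cycles of 95 °C 10 s / 60 °C 30 s, followed by melt curve. EBV copies relative to cellular DNA by ΔΔCt.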

[4] = tested on: Raji; assay: Inhibition of EBNA1 binding to Epstein-Barr virus OriP DNA in human Raji cells assessed as reduction in EBV copy number at 10 uM after 120 hrs by qRT-PCR analysis; type: cell-based; details: human gammaherpesvirus 4; in short: as §3
[5] = tested on: Human gammaherpesvirus 4; assay: Inhibition of Epstein-Barr virus-induced human Daudi cell proliferation after 72 hrs by MTT assay; type: functional; details: human gammaherpesvirus 4, Daudi; in short: as §2
[6] = tested on: Raji; assay: Inhibition of EBNA1 binding to Epstein-Barr virus OriP DNA in human Raji cells assessed as reduction in EBNA2 protein expression up to 20 uM after 24 hrs by Western blot analysis; type: cell-based; details: human gammaherpesvirus 4
In short: (§4)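 Raji cells exposed 24 h to 0, 1, 2, 5, 10 or 20 μM. Cells lysed in nondenaturing buffer with protease inhibitors and run on 10% SDS-PAGE, then PVDF. Membranes probed overnight at 4 °C for EBNA1, EBNA2 and GAPDH, HRP secondary 1 h, chemiluminescent detection. At least triplicate.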

[7] = Inhibition of recombinant EBNA1 binding to biotin-labeled Epstein-Barr virus OriP hairpin DNA EBNA1 site 2 mutant assessed as dissociation constant by SPR assay; parameters: species or system human gammaherpesvirus 4; in short: as §1
[8] = tested on: Human gammaherpesvirus 4; assay: Antiviral activity against Epstein-Barr virus positive human Raji cells xenografted in Balb/c mouse assessed as reduction in EBV DNA copy at 5 to 10 mg/kg, sc administered every 3 days for 25 days; type: functional, organism-based
In short: (§5)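 Female Balb/c nude mice given 1 × 10^7 Raji cells sc in left flank (in 100 μL serum-free RPMI). Dosing began at tumor ~50 mm3 (L × W × 1/2W). Compound in 100 μL 5% DMSO/0.9% NaCl, injected sc around tumor every 3 days, eight injections; vehicle n = 6, treated groups n = 7. Tumor size and body weight taken before each injection. Tumor DNA analysed by real-time PCR for relative EBV copy number.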

[9] = tested on: NALM-6; assay: Cell growth inhibition of human NALM6 cells after 72 hrs by MTT assay; type: functional; details: NALM-6, 72 h; in short: as §2
[10] = tested on: Raji; assay: Inhibition of EBNA1 binding to Epstein-Barr virus OriP DNA in human Raji cells assessed as reduction in EBNA1 protein expression up to 20 uM after 24 hrs by Western blot analysis; type: cell-based; details: human gammaherpesvirus 4; in short: as §4
[11] = tested on: Human gammaherpesvirus 4; assay: Inhibition of Epstein-Barr virus-induced human Raji cell proliferation xenografted in Balb/c mouse assessed as reduction in tumor size at 5 mg/kg, sc administered every 3 days for 25 days and measured every 3 days before drug injection; type: functional, organism-based; in short: as §5
[12] = tested on: human gammaherpesvirus 4; assay: Inhibition of recombinant EBNA1 binding to biotin-labeled Epstein-Barr virus OriP hairpin DNA EBNA1 site 2 assessed as reduction in RU increase at 200 nM by SPR assay
In short: (§6)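 SPR in HBS-EP (10 mM HEPES pH 7.4, 150 mM NaCl, 3 mM EDTA, 0.005% P20) at 25 °C. Biotin hairpin DNA (200 nM) captured at 700–900 RU on streptavidin. Polyamide (200 nM) injected at 25 μL/min for 4 min with no dissociation phase, then 100 nM recombinant EBNA1 for 3 min. Relative reduction in RU rise recorded.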

[13] = Inhibition of recombinant EBNA1 binding to biotin-labeled Epstein-Barr virus OriP hairpin DNA EBNA1 site 1 assessed as dissociation constant by SPR assay; parameters: species or system human gammaherpesvirus 4
[14] = tested on: Daudi; assay: Inhibition of EBNA1 binding to Epstein-Barr virus OriP DNA in human Daudi cells assessed as reduction in EBV copy number at 10 uM after 120 hrs by qRT-PCR analysis; type: cell-based; details: human gammaherpesvirus 4; in short: as §3
[15] = tested on: Human gammaherpesvirus 4; assay: Inhibition of Epstein-Barr virus-induced human Daudi cell proliferation assessed reduction in cell viability at 10 uM measured at day 3 and day 6 post dose following media refreshment every 3 days trypan blue dye-based assay; type: functional, organism-based
In short: (§7)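 5 × 10^5 cells in 2 mL medium with 10 μM polyamide. After 3 days an equal volume of fresh medium containing polyamide was added. Living cells counted by 0.4% trypan blue exclusion at days 3 and 6. Significance by one-way ANOVA.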

[16] = tested on: Raji; assay: Inhibition of EBNA1 binding to Epstein-Barr virus OriP DNA in human Raji cells at 10 uM after 24 to 48 hrs by chIP assay; type: cell-based; details: human gammaherpesvirus 4
In short: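 Raji cells with 10 μM polyamide, 8 × 10^6 harvested at 0, 24 and 48 h. Formaldehyde fixation, enzymatic chromatin ChIP; 2% input kept. IP overnight with 1 μg anti-EBNA1 or mouse IgG1, magnetic-bead capture. OriP detected by SYBR qPCR (95 °C 5 min; 40 cycles of 95 °C 15 s / 60 °C 60 s). ΔΔCt relative to input.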

[17] = tested on: MOLT-4; assay: Cell growth inhibition of human MOLT4 cells at 10 uM measured at day 3 and day 6 following media refreshment every 3 days by trypan blue dye-based assay; type: functional; in short: as §7
[18] = tested on: Human gammaherpesvirus 4; assay: Inhibition of Epstein-Barr virus-induced human Raji cell proliferation xenografted in Balb/c mouse assessed as reduction in tumor size at 10 mg/kg, sc administered every 3 days for 25 days and measured every 3 days before drug injection; type: functional, organism-based; in short: as §5
[19] = tested on: Human gammaherpesvirus 4; assay: Inhibition of Epstein-Barr virus-induced human Raji cell proliferation after 72 hrs by MTT assay; type: functional; details: human gammaherpesvirus 4, Raji; in short: as §2
[20] = tested on: Human gammaherpesvirus 4; assay: Inhibition of Epstein-Barr virus-induced human Raji cell proliferation assessed reduction in cell viability at 10 uM measured at day 3 and day 6 post dose following media refreshment every 3 days trypan blue dye-based assay; type: functional, organism-based; in short: as §7
[21] = Inhibition of recombinant EBNA1 binding to biotin-labeled Epstein-Barr virus OriP hairpin DNA EBNA1 site 2 assessed as dissociation constant by SPR assay; parameters: species or system human gammaherpesvirus 4
[22] = Toxicity in Balb/c mouse infected with Epstein-Barr virus positive human Raji cells assessed as body weight loss at 5 to 10 mg/kg, sc administered every 3 days for 25 days and measured every 3 days before drug injection; type: organism-based; details: in vivo; in short: as §5
[23] = tested on: Human gammaherpesvirus 4; assay: Inhibition of Epstein-Barr virus-induced […] cell proliferation after 72 hrs by MTT assay; type: functional; details: human gammaherpesvirus 4, B-95-8, 72 h; in short: as §2
[24] = tested on: human gammaherpesvirus 4; assay: Inhibition of recombinant EBNA1 binding to biotin-labeled Epstein-Barr virus OriP hairpin DNA EBNA1 site 1 assessed as reduction in RU increase at 200 nM by SPR assay; in short: as §6
[25] = tested on: MDA-MB-231; assay: Cell growth inhibition of human MDA-MB-231 cells after 72 hrs by MTT assay; type: functional; details: MDA-MB-231, 72 h; in short: as §2
[26] = tested on: Jurkat; assay: Cell growth inhibition of human Jurkat cells after 72 hrs by MTT assay; type: functional; in short: as §2
[27] = tested on: MOLT-4; assay: Cell growth inhibition of human MOLT4 cells after 72 hrs by MTT assay; type: functional; details: MOLT-4, 72 h; in short: as §2

Row | SMILES | Kd [1] [µM] | GI50 [2] [µM] | inhibition [4] | GI50 [5] [µM] | inhibition [6] | Kd [7] [µM] | GI50 [9] [µM] | inhibition [10] | fold change (FC) [12] | Kd [13] [µM] | inhibition [15] | inhibition [16] | growth inhibition (GI) [17] | GI50 [19] [µM] | inhibition [20] | Kd [21] [µM] | GI50 [23] [µM] | fold change (FC) [24] | GI50 [25] [µM] | GI50 [26] [µM] | also measured
1 | CN(C)CCCNC(=O)c1cc(NC(=O)c2nc(NC(=O)c3cc(NC(=O)c4cc(NC(=O)[C@@H](CCNC(=O)c5cc(NC(=O)c6cc(NC(=O)c7cc(NC(=O)c8nccn8C)cn7C)cn6C)cn5C)NC(=O)CCCOc5ccc(-c6nc7cc(-c8nc9cc(N%10CCN(C)CC%10)ccc9[nH]8)ccc7[nH]6)cc5)cn4C)cn3C)cn2C)cn1C | 0.747 | 24.5 | Active | 4.02 | Dose-dependent effect | 0.187 | 22.2 | Dose-dependent effect | 0.412 | 0.0228 | Active | Active | inactive | 8 | Active | 0.0129 | 9.42 | 0.583 | > 100 | > 100 | inhibition [3]: Active; Activity [8]: Active; inhibition [11]: Active; inhibition [14]: Active; inhibition [18]: Active; Activity [22]: Non-Toxic; GI50 [27]: 25 µM
2 | CN(C)CCCNC(=O)c1cc(NC(=O)c2cc(NC(=O)c3cc(NC(=O)c4cc(NC(=O)[C@@H](CCNC(=O)c5cc(NC(=O)c6cc(NC(=O)c7nc(NC(=O)c8nccn8C)cn7C)cn6C)cn5C)NC(=O)CCCOc5ccc(-c6nc7cc(-c8nc9cc(N%10CCN(C)CC%10)ccc9[nH]8)ccc7[nH]6)cc5)cn4C)cn3C)cn2C)cn1C |  |  | inactive |  |  |  |  |  | 0.088 | 0.335 |  |  |  |  |  | 0.263 |  | 0.091 |  |  | 
3 | CN(C)CCCNC(=O)c1cc(NC(=O)c2nc(NC(=O)c3cc(NC(=O)c4cc(NC(=O)[C@H](N)CCNC(=O)c5cc(NC(=O)c6cc(NC(=O)c7cc(NC(=O)c8nccn8C)cn7C)cn6C)cn5C)cn4C)cn3C)cn2C)cn1C | 0.0252 | 43.9 | inactive | 12.9 | inactive | 0.0206 | 41.9 | inactive | 0.524 | 0.0015 | Active | inactive | inactive | 29.4 | Active | 0.00452 | 30.2 | 0.646 | > 100 | > 100 | GI50 [27]: 30.3 µM
